High-throughput results (PubChem BioAssay)
Only some compounds are listed: those with a hit (about 2.8% of all), similar ones and a draw of the others.
mABHD4 FP = inhibitors of mouse ABHD4; 370,000 compounds, 0.54% hits; AID 720543; purified mABHD4, FP-Rh probe fluorescence polarization; inhibition, % at 8.92 µM;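 active means inhibition exceeding the mean over every tested compound plus 3 SD, cut at about 30% in these data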;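 further: 0% = plate median of compound wells and 100% = S159A mutant with DMSO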
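system = mouse ABHD4 enzyme, wild type | medium = HEPES pH 7.0, NaCl, Pluronic buffer | also added = FP-Rh probe | incubation = Enzyme–compound pre-incubation 45 min, then probe 60 min, both 25 °C | technique = fluorescence polarization, excitation 525 nm, emission 598 nm, BODIPY TMR filters | controls = S159A mutant high control, sample median low control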
pPAFAH FP inh = pPAFAH (human) enzyme inhibition | recombinant pPAFAH, FP-rhodamine probe fluorescence polarization | inhibition, % at 3.39 µM | AID 463082 | 330,000 compounds, 1.5% hits;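 active means inhibition above the mean inhibition across the screen plus 3 SD, cut at about 25% in these data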;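 further: inhibitors block binding of the rhodamine activity-based probe so polarization drops; 0% = enzyme with DMSO and 100% = wells lacking pPAFAH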
PAFAH2 FP inh = PAFAH2 (human) inhibition; Q99487; recombinant PAFAH2, FP-rhodamine activity probe, fluorescence polarization; inhibition, % at 3.39 µM; 340,000 compounds, 0.99% hits; AID 492956;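 active means inhibition above the mean over all tested compounds plus 3 SD, cut at about 30% in these data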;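 further: inhibitors block probe labeling of enzyme so polarization drops; 0% = enzyme with DMSO and 100% = wells lacking PAFAH2 protein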
HTRA1 inh = inhibitors of human serine peptidase HTRA1. recombinant HTRA1, FP-rhodamine activity-based probe, fluorescence polarization. inhibition, % at 5.96 µM. 340,000 compounds, 0.5% hits. AID 504803; in the data active means inhibition above about 36%;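 further: 0% = enzyme with DMSO and 100% = wells lacking enzyme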
Target sequence (Q92743 whole entry, looked up): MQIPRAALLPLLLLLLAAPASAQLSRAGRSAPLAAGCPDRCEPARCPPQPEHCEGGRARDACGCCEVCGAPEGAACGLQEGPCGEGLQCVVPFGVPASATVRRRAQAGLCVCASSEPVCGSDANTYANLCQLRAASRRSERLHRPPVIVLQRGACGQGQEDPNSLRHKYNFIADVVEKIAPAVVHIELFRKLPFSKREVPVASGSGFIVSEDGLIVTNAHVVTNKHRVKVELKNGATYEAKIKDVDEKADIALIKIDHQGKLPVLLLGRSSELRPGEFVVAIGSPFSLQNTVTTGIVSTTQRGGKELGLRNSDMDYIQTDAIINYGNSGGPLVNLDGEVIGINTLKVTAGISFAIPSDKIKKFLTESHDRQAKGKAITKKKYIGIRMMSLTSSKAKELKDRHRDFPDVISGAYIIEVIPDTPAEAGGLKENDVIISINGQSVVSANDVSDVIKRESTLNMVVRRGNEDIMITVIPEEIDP
PAFAH1B3 FP inh = blocks human PAF acetylhydrolase 1B catalytic subunit 3; 340,000 compounds, 0.28% hits; Q15102; inhibition, % at 3.39 µM; recombinant PAFAH1B3, FP-rhodamine probe, fluorescence polarization;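 active means inhibition above the screen-wide average of all tested compounds plus 3 SD, cut at about 25% in these data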;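 further: 0% = enzyme with DMSO only and 100% = wells lacking PAFAH1B3 protein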
PAFAH1B2 inh = PAFAH1B2 (human) inhibition; P68402; recombinant PAFAH1B2, FP-rhodamine activity probe, fluorescence polarization; inhibition, % at 3.39 µM; 340,000 compounds, 1.2% hits; AID 492953;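 active means inhibition above the mean of all tested compounds plus 3 SD, cut at about 24% in these data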;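 further: 0% = enzyme with DMSO and 100% = wells lacking PAFAH1B2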
Target sequence (P68402 whole entry, looked up): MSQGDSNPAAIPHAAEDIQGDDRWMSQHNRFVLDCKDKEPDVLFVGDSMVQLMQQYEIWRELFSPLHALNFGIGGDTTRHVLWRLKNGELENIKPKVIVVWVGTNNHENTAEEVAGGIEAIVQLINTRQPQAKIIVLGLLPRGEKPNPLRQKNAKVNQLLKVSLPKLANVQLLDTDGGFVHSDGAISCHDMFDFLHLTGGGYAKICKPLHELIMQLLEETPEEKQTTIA
PAFAH2 FP conf = PAFAH2 (human) inhibition, confirmed; inhibition, % at 3.39 µM; AID 493030; recombinant PAFAH2, FP-rhodamine activity probe, fluorescence polarization; shares compounds with PAFAH2 FP inh; 2,300 compounds, 65% hits;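 active means mean inhibition over three repeats above a set limit taken from the earlier primary screen, cut at about 30% in these data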;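 further: inhibitor blocks binding of rhodamine activity probe so polarization falls; 0% = enzyme with DMSO and 100% = wells lacking PAFAH2 protein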
* marks the source's active call; other numbers are inactive results; / = not tested or not shown.

SMILES	mABHD4 FP	pPAFAH FP inh	PAFAH2 FP inh	HTRA1 inh	PAFAH1B3 FP inh	PAFAH1B2 inh	PAFAH2 FP conf
Cc1ccsc1C(=O)OCc1nnc(-c2ccccc2)o1	7.0	10.8	50.8*	-0.3	1.9	2.2	29.3
COC(=O)[C@@]12CCCCC3=C1N(CCC3)C(=O)[C@H]2CC(=O)N1CCOCC1	-1.1	/	/	/	/	/	/
O=C(OCc1nnc(-c2ccccc2)o1)c1cccc(S(=O)(=O)N2CCOCC2)c1	-8.1	4.4	57.2*	-2.9	-5.6	-2.2	40.5*
COc1ccccc1CCC(=O)OCC(=O)Nc1cccc(S(=O)(=O)N2CCOCC2)c1	0.8	13.4	73.3*	-10.1	6.5	-5.6	66.0*
O=C1c2cccc3cccc(c23)C(=O)N1Cc1ccccc1	1.3	-1.5	7.8	-3.2	1.9	2.2	/
O=C(O)c1ccc(S(=O)(=O)c2ccc3c(c2)C(=O)N(NC(=O)c2ccc(O)cc2)C3=O)cc1	2.4	0.4	2.1	-0.8	4.4	3.8	/
O=C(COC(=O)c1ccccc1O)Nc1ncc(Cl)cc1Cl	19.2	13.4	32.6*	17.5	-0.4	5.5	20.4
CCN(c1ccccc1)S(=O)(=O)c1ccc(Cl)c(NC(=O)COC(=O)C2CC2C)c1 (stereo unspecified)	-0.3	21.1	79.0*	-13.4	6.6	-1.8	75.9*
COc1cc(NC(=O)Nc2cccc(Cl)c2)c(C(=O)O)cc1OC	8.4	10.1	32.1*	-0.4	2.6	10.9	22.3
O=C(N/N=C1/C(=O)c2cccc3cccc1c23)c1ccc(Cl)cc1	10.4	11.4	56.4*	1.5	12.1	7.0	34.7*
COC(=O)/C=c1/sc2nc3ccccc3n2c1=O	-9.8	4.7	3.5	1.9	-1.3	5.0	/
O=C1CC(c2ccccc2)CN1C(=O)c1cncc(Br)c1 (stereo unspecified)	8.1	2.9	64.2*	6.0	-1.8	0.3	60.6*
COc1ccc(C(=O)OCC(=O)NC2CC2)cc1S(=O)(=O)N1CCOCC1	-10.4	1.1	51.7*	-0.7	6.8	3.6	38.7*
CCCCCCC(c1c(C)n(C)n(-c2ccccc2)c1=O)c1c(C)n(C)n(-c2ccccc2)c1=O	4.0	0.1	69.7*	-4.5	1.9	4.2	70.3*
Cc1ccc(C(=O)OCC(=O)Nc2cccc(S(=O)(=O)N3CCCCC3)c2)o1	-0.4	6.2	41.6*	-14.9	0.7	2.8	26.5
COc1ccc(C(=O)Oc2ccc(Br)cc2C(=S)N2CCOCC2)cc1	-5.1	17.5	51.8*	-11.7	8.2	1.5	36.4*
CCC(=O)c1ccc(OC(=O)N2CCOCC2)cc1	3.9	23.7	35.1*	3.3	4.9	1.0	21.3
COc1cc(/C=N/N=C2/C(=O)Nc3ccccc32)ccc1O	-1.9	3.4	7.5	3.4	6.5	4.6	/
COC(=O)[C@]12C[C@H](CC(=O)N3CCN(C(=O)c4ccco4)CC3)C(=O)N(Cc3cccc4ccccc34)C1=C[C@H](C(C)(C)C)O[C@@H]2C	-5.8	/	/	/	/	/	/
O=C(OCC(=O)c1cccc2ccccc12)c1ccc(CO)cc1	-16.5	0.0	47.6*	-34.2	8.0	2.2	25.0
Cc1ccc(/C(N)=N/OC(=O)CCC2CCCC2)cc1	7.2	-2.1	5.9	2.6	4.8	7.3	/
COc1ccc(C2C(C(=O)N3CCN(c4ccccc4C)CC3)CC(=O)N2c2ccc(OC)cc2)cc1 (stereo unspecified)	3.5	/	/	/	/	/	/
CCC(C)[C@H]1CNCCN1CCc1cc(C(F)(F)F)cc(C(F)(F)F)c1 (stereo partly specified)	3.7	-3.0	8.8	8.4	0.1	1.7	/
O=C(NC1(O)C(=O)c2ccccc2C1=O)c1c(Cl)cccc1Cl	-1.2	7.3	/	/	/	/	/
CC(=O)NC(=S)Nc1ccc(NC(=S)NC(=O)/C=C/c2ccco2)cc1	-6.9	-3.2	-20.6	-0.3	-9.7	-7.0	/
SMILES	mABHD4 FP	pPAFAH FP inh	PAFAH2 FP inh	HTRA1 inh	PAFAH1B3 FP inh	PAFAH1B2 inh	PAFAH2 FP conf
COc1ccc(CN2CN3Cc4ccccc4C3CS2(=O)=O)cc1 (stereo unspecified)	-0.7	/	/	/	/	/	/
COC(=O)[C@]12C[C@H](CC(=O)N3CCCC3)C(=O)N(Cc3ccccc3)C1=C[C@H](COCc1ccccc1)O[C@@H]2C	6.0	/	/	/	/	/	/
CCOC(=O)C(=O)N1CCC(C(=O)NC2CCCc3ccccc32)CC1 (stereo unspecified)	5.1	/	/	/	/	/	/
O=C(COC(=O)c1ccc(CN2CCCC2=O)cc1)Nc1ccc(F)cc1	1.5	8.4	85.5*	9.4	5.9	0.4	86.3*
CCN(C(=O)[C@H]1CC(=O)O[C@@H]1c1ccccc1)c1ccccc1	-2.7	/	/	/	/	/	/
Nc1ccccc1SCC1CSc2nc3ccccc3c(=O)n21 (stereo unspecified)	-4.1	3.9	4.0	-4.1	0.5	-6.8	/
CCOC(=O)c1c(NC(=O)COc2ccccc2OCC)sc2c1CC(C)(C)NC2(C)C	/	5.7	4.5	-12.5	0.4	3.7	/
O=c1c2ccccc2nc2n1CC/C2=C/N1CCN(c2cccc(C(F)(F)F)c2)CC1	/	17.7	32.6*	26.5	20.6	22.6	-1.4
Cc1ccc(C(=O)OCC(=O)NC(C)c2ccccc2)s1 (stereo unspecified)	-4.4	13.4	77.8*	5.1	1.4	1.4	68.8*
CC(C)(C)OC(=O)N1CCC(N[C@@H](Cc2c[nH]c3ccccc23)C(=O)NCCc2c[nH]c3ccccc23)(C(=O)NC2CCCCC2)CC1	-8.0	/	/	/	/	/	/
O=C(OCc1nnc(-c2ccccc2)o1)c1ccccc1	-7.0	8.1	57.2*	-1.7	1.4	1.5	50.2*
Cc1ccc(-c2nc3ncccn3c2NC(=O)c2ccc(F)cc2)cc1	0.5	/	/	/	/	/	/
CCN(CC)S(=O)(=O)c1cccc(NC(=O)COC(=O)/C=C/c2ccco2)c1	-4.2	15.4	33.2*	-0.1	0.9	0.4	24.5
COC(=O)[C@]12C[C@H](CC(=O)N3CCCCC3)C(=O)N(Cc3cccc4ccccc34)C1=C[C@H](COCc1ccccc1)O[C@@H]2C	2.1	/	/	/	/	/	/
CC(=O)c1c(C)[nH]c(C(=O)OCC(=O)Nc2ccc3c(c2)OCCO3)c1C	-8.7	0.3	35.0*	-1.3	4.8	4.2	20.1
COc1ccc(C(=O)OCC(=O)N2CCOCC2)cc1S(=O)(=O)N1CCOCC1	2.8	-1.1	0.9	1.3	0.2	-7.2	/
CC(C)CN1C(=O)C[C@]2(C(=O)N(C)c3ccc(NS(=O)(=O)c4ccc(F)cc4)cc32)C1c1ccccc1 (stereo partly specified)	1.1	/	/	/	/	/	/
COc1ccccc1-c1nc2c3ccccc3nc(=S)n2[nH]1	-2.9	5.5	-2.9	4.3	6.6	-2.3	/
COc1cccc(/C=N/NC(=O)CNC(=O)COc2ccccc2)c1O	-0.8	4.1	3.0	4.0	10.9	6.7	/
O=C(OCc1ccc(CSc2nnc(-c3cccc4ccccc34)o2)cc1)c1ccc(F)cc1	1.8	/	/	/	/	/	/
COc1ccccc1CCC[C@H](CCS(=O)(=O)C(C)C)CC1CCCCC1	-5.1	/	/	/	/	/	/
O=S1(=O)C=CCN1Cc1cn(Cc2ccc(Cl)cc2)nn1	2.3	/	/	/	/	/	/
Cc1ccccc1C(=O)OCc1nnc(-c2ccc(Cl)cc2)o1	-0.8	-1.7	33.4*	-5.1	1.3	4.0	24.5
Cc1cccc(C)c1N1CCN(C(=O)N2CCOCC2)CC1	2.3	2.3	43.7*	4.8	1.5	0.8	44.0*
